Here are results for 97 molecules from ChEMBL document CHEMBL4513216, “Probing the Open Global Health Chemical Diversity Library for Multistage-Active Starting Points for Next-Generation Antimalarials” (ACS Infect Dis, 2020).

This data set is described as follows: Toxicity liver stage against HepG2, at 10uM. Format: cell-based. More on the design: test concentration 10 uM, cell line HepG2-A16-CD81EGFP. The note with it: human, HepG2-A16-CD81EGFP cells; read-out: INHIBITION
A digest of the protocol:
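Uninfected HepG2-A16-CD81EGFP cells, 3 × 10^3 per well, 1536-well, plated on prespotted compound at 10 μM final, parasite-free screening media added to match infected plates; puromycin 10 μM positive, DMSO 0.5% negative; run in parallel with 48 h PbLuc assay at 37 °C, 5% CO2; viability by CellTiter-Glo luminescence, normalized to controls.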
Regarding `CCSc1ccccc1C(=O)N(CCOC)Cc1ccoc1`, the cytotoxicity at 10 µM turned out to be 13.8%. As for `CCS(=O)(=O)NCc1nc(C)cc(N2CCCC2)n1`, the figure is -0.714%; as for `CN(C)C(=O)N1CC(=O)NCC12CCN(C(=O)c1ccco1)C2` (configuration not stated), -0.125%. As for `O=C1CC2(CCCCN2C(=O)c2ccoc2)CN1Cc1ccccc1` (configuration not stated), the figure is 6.35%; as for `C[C@@H]1C[C@H]2CN(S(=O)(=O)c3ccc(F)cc3)C[C@H]2O1`, 3.26%; as for `CC(C)n1cnc(C2CN(C)c3ccc(C(=O)NC4CCCC4)cc32)n1` (configuration not stated), 10.4%. As for `O=C1[C@@H]2CCN(Cc3ccc(F)cc3)C[C@@H]2OCCN1c1cccnc1`, the figure is 8.82%. For `CN1CC[C@]2(CN(Cc3cccs3)C[C@H]2c2ccccc2)C1=O`, the cytotoxicity at 10 µM was found to be 9.82%. As for `CCO[C@@H]1CCN(c2ccc(C)nn2)[C@@H]1Cc1cnn(C)c1`, the figure is 2.2%; as for `COCC1CC2(CCNCC2)CN1c1ncccn1` (configuration not stated), 7.51%; as for `COc1ccc(C2CC(=O)Nc3nc(N4CCOCC4)sc32)cc1` (configuration not stated), 10.8%. With `Cc1cc(C)n(CCNCc2cc(-c3ccc(Cl)cc3)c[nH]c2=O)n1` the figure was -2.38%; with `CC(C)C(=O)N1CCCC(Cc2ccccn2)C1` (configuration not stated), -5.3%; with `Cc1n[nH]c(C)c1-c1nccnc1CC1CCNC1` (configuration not stated), -4.96%. With `Cc1n[nH]c(C)c1S(=O)(=O)N1CCC(Oc2cnccn2)CC1` the figure was 3.15%; with `Cc1nc(-c2ccccc2C(=O)O)cc(C2CCN(C(C)C)C2)n1` (configuration not stated), -13.1%.

For `COCCNC(=O)c1cc(C2CC2)nc2onc(C3CCNC3)c12` (configuration not stated), the cytotoxicity at 10 µM turned out to be 7.55%. As for `CCOc1cccc(CNC(=O)NC2CC=CC2)c1OC(F)F`, the figure is -49.1%; as for `Cc1ccc(Cl)c(NC(=O)NC2(C)CCOC2)c1` (configuration not stated), -46.7%; as for `Cc1ccc(NC2CCN(C(=O)CCC3CCCO3)CC2)nn1` (configuration not stated), -1.2%. In the case of `CCOc1ccc(CN(C)C(=O)c2nc(N3CCCC3)ncc2Cl)cc1`, the cytotoxicity at 10 µM was -33%.

For `COC1CCN(CCNC(=O)NCC(C)c2cccc(C)c2)CC1` (configuration not stated), the cytotoxicity at 10 µM was -4.47%. With `CNC(=O)c1cccnc1N1CCN(C/C=C/c2ccccc2)CC1` the figure was -9.23%.

Consider `CC(NC(=O)CCc1nc(C(C)(C)C)no1)c1nnc2n1CCC2` (configuration not stated), for which the cytotoxicity at 10 µM came to 12%.

With `Cn1cc(N2CCC(NC(=O)c3ccccc3Cl)C2=O)cn1` (configuration not stated), the cytotoxicity at 10 µM amounted to 4.35%. As for `O=S1(=O)CCN(c2nc(C3CC3)ns2)CC1`, the figure is 2.37%.

On to `CC(C)n1cc(CN2CCCN(C(=O)c3ccco3)CC2)cn1`, for which the cytotoxicity at 10 µM was -2.27%.

As for `O=C(N1CCC(Oc2ccncc2)C1)C1(c2cccc(F)c2)CC1` (configuration not stated), the cytotoxicity at 10 µM is -6.52%. As for `Cc1nc2n(n1)CC(NCC(=O)NCCCOC(C)C)CC2` (configuration not stated), the figure is -5.03%. As for `COc1ncccc1NC(=O)NC(C)(C)c1ncc(C)s1`, the figure is -9.44%; as for `CN(C(=O)CN1CCCC1c1cnn(C)c1)C1(C#N)CCCCC1` (configuration not stated), 1.41%. As for `Cc1ccc2cc(C(=O)N3CCN(C(=O)c4ccoc4)CC3)[nH]c2c1`, the figure is -43.6%; as for `CSC(C)C(=O)NS(=O)(=O)c1ccc(F)c(C(F)(F)F)c1` (configuration not stated), -6.52%. Turning to `CC(Cn1cccn1)NC(=O)NCCCN1CCc2ccccc21` (configuration not stated), the cytotoxicity at 10 µM was -0.449%. As for `Cc1cc(CN2CCN(C(=O)NCCCc3cn[nH]c3C)CC2)on1`, the figure is -13.2%; as for `Cn1cc(NC(=O)NC2CCCN(c3ccccc3Cl)C2=O)cn1` (configuration not stated), -41.8%. Regarding `Cc1ncc(CN(C)CC(O)c2ccc(Br)cc2)s1` (configuration not stated), the cytotoxicity at 10 µM amounted to 7.12%.

Take `CCc1nnsc1C(=O)N(C)Cc1ccc(C)o1`: the cytotoxicity at 10 µM was -46.5%. As for `CC1COCCN1C(=O)NCCCn1ccnc1` (configuration not stated), the figure is -44.9%.

As to `CCc1nc(C(=O)NCc2ccc(N3CCNC(=O)C3)c(F)c2)c[nH]1`, the cytotoxicity at 10 µM is -7.12%.

For the molecule `COc1ccccc1OCC(=O)NS(=O)(=O)c1ccccc1F`, the cytotoxicity at 10 µM was -18%. With `Cc1noc(C)c1CNC(=O)N1CCC(C(O)c2ccccc2)CC1` (configuration not stated) the figure was -9.41%; with `CNC(=O)COc1ccc(CNCc2ccc(F)cc2F)cc1`, -8.6%; with `COCC1CN(S(=O)(=O)c2cccs2)Cc2ncnn2C1` (configuration not stated), -120%. As for `CS(=O)(=O)N1C[C@@H]2COC[C@]2(C(=O)NCCc2cccs2)C1`, the figure is -110%.

`C[C@H](O)CNc1cc(-c2cn[nH]c2)ncn1`: the cytotoxicity at 10 µM was -15.6%. `O=C(NCCN1CCOC1=O)c1cnc(-c2cccnc2)nc1`: the cytotoxicity at 10 µM turned out to be 0.611%. With `CSC(C)CCN1CCCn2nc(CNC(=O)C3CCC3)cc2C1` (configuration not stated) the figure was 0.812%. As for `O=C(O)c1cc(-c2cc[nH]n2)cc(S(=O)(=O)N2CCCCCC2)c1`, the figure is -4.88%; as for `CCc1ncc(C(=O)N2C[C@@H](C)O[C@@H](C)C2)cn1`, -4.34%; as for `CN(C)C(=O)NCC(=O)N1CCCC2(CCC(=O)N(CC3CC3)C2)C1` (configuration not stated), -8.38%.

For the molecule `COCCN1CC(Nc2nc(C3CCCC3)nc3c2cnn3C)CC1=O` (configuration not stated), the cytotoxicity at 10 µM was -1.18%. With `Cc1ccc(CN2CCN(Cc3nccn3C)[C@H]3CS(=O)(=O)C[C@H]32)o1`, the cytotoxicity at 10 µM is -3.65%.

In the case of `N[C@@H]1CC[C@@H](NC(=O)c2ccccc2OC(F)(F)C(F)F)C1`, the cytotoxicity at 10 µM is -4.85%. With `COc1ccc(N2CCN(C[C@@H](C)CO)CC2=O)cc1` the figure was 1.99%; with `CCn1c(CN(C)C)nnc1C1CCN(Cc2cccc(F)c2F)CC1`, 1.49%. For `CCCSCC(=O)N1CCCC(c2nccn2Cc2ccncc2)C1` (configuration not stated), the cytotoxicity at 10 µM turned out to be 4.69%. With `COc1ccccc1C1CNC(=O)c2nc(-c3cn(C)nc3C)[nH]c2C1` (configuration not stated) the figure was -1.07%; with `Nc1ncc(CN2C[C@H](C3CC3)[C@@H](N)C2)cn1`, -44.6%. Regarding `CN(C)Cc1nnc(C2CCCN(Cc3ccc(Cl)s3)C2)n1C` (configuration not stated), the cytotoxicity at 10 µM was -11.1%. As for `CCOCCOc1ccccc1C(=O)N1C[C@H](C2CC2)[C@@H](N)C1`, the figure is -0.332%.

`CC(NCc1cc(O)c2cccc(F)c2n1)c1ccccc1O` (configuration not stated): the cytotoxicity at 10 µM came to 4.28%. As for `CCc1nnc(CNC(=O)CCCN2CCCCC2)s1`, the figure is -15.4%. Turning to `COc1cccc(CN2CCN(Cc3ccc4nonc4c3)CC2=O)c1`, the cytotoxicity at 10 µM was -1.98%. As for `OC1CCN(C2CCN(Cc3cnc(-c4cccs4)nc3)CC2)CC1`, the figure is -9.77%; as for `Cc1c(CNC(=O)C2CCCCCN2C)oc2ccccc12` (configuration not stated), 11.4%.

Take `CSCCCNC(=O)c1coc(Cn2cnc3ccccc32)n1`: the cytotoxicity at 10 µM was -6.33%. `CCC1CN(C(=O)c2ccc(=O)[nH]n2)CCC(=O)N1Cc1ccccc1` (configuration not stated): the cytotoxicity at 10 µM was 10.4%.

On to `CCCNC(=O)c1cc(OC)c(OC)cc1N(C)S(C)(=O)=O`, for which the cytotoxicity at 10 µM was -5.18%. Turning to `Cc1cc(=O)n(CC(=O)Nc2ccc(Cl)cc2)nc1C`, the cytotoxicity at 10 µM is -1.74%. `Cc1ccccc1CN1CC[C@@]2(O)CCN(C(=O)C3CCC3)C[C@H]2C1`: the cytotoxicity at 10 µM was 27.9%. As for `OC1CCN(C2CCN(Cc3cccc(Cn4cccn4)c3)CC2)CC1`, the cytotoxicity at 10 µM was -1.47%. On to `CC(C)(C)n1cc(C2=CCN(CCNC(N)=O)CC2)cn1`, for which the cytotoxicity at 10 µM was -3.51%.

Regarding `CNC(=O)CC1CCN(Cc2nc(-c3ccc(SC)cc3)oc2C)CC1`, the cytotoxicity at 10 µM was -8.97%. For the molecule `Cc1nc(C)n(C2CCCN(C(=O)COc3ccccc3)C2)n1` (configuration not stated), the cytotoxicity at 10 µM was -2.51%. Turning to `Cc1ccccc1-n1c(C)cc(C(=O)N2CCn3c(C)nnc3C2)c1C`, the cytotoxicity at 10 µM was -8.51%. As for `O=C(CCc1ccco1)Nc1cc(C(F)(F)F)c[nH]c1=O`, the figure is 13.9%. With `CCC1CCCCN1Cc1nc2c(cnn2C)c(=O)[nH]1` (configuration not stated) the figure was -3.18%; with `COc1ccccc1C(=O)NS(=O)(=O)c1cccc(C#N)c1`, -6.52%. With `O=S(=O)(NCc1ccccc1Cn1cncn1)N1CCCCC1` the figure was 2.6%; with `Cc1nn(C)c(Cl)c1C1CCCN1C(=O)c1cnccn1` (configuration not stated), -4.73%.

On to `O=C(CCNC(=O)c1ccoc1)Nc1cc(F)ccc1F`, for which the cytotoxicity at 10 µM is -12.8%. As for `CC(C)c1nc(CC(=O)N2CCCC(n3cncn3)C2)cs1` (configuration not stated), the figure is -8.24%.

With `Cc1ccc(C(=O)N2CCN(CC(O)c3ccc(F)cc3)CC2)s1` (configuration not stated), the cytotoxicity at 10 µM is -8.93%. As for `CNS(=O)(=O)CCCN1CCCC1c1cc(C)on1` (configuration not stated), the figure is -6.31%. As for `COc1ccccc1C(=O)N1CCCC1Cn1cc(C)cn1` (configuration not stated), the figure is -6.49%. With `Cc1nc(NCc2cccc(F)c2)cc(C2CCNCC2)n1` the figure was 2.79%. Take `COCCN1CCOCC12CCN(C(=O)Cc1cccs1)CC2`: the cytotoxicity at 10 µM was 10.8%.

In the case of `Cn1nc(COc2cncnc2)c2c1CCN(Cc1ccccn1)C2`, the cytotoxicity at 10 µM amounted to 9.67%. As for `CC(=O)N1CCn2c(-c3cccc(F)c3)cnc2C12CCNCC2`, the figure is 4.98%; as for `c1ccc(CN2CCCn3nnc(COc4ccccn4)c3C2)nc1`, 8.43%. With `COc1ncc(C2(O)CCN(Cc3cc(F)ccc3F)CC2)c(OC)n1` the figure was -16.1%.

Consider `COc1ccc(S(=O)(=O)NCC(N)c2ccccc2)c(C)c1` (configuration not stated), for which the cytotoxicity at 10 µM amounted to 0.0381%. For `O=C1C[C@H]2[C@@H](CCN2C(=O)Cc2cccs2)N1Cc1cccnc1`, the cytotoxicity at 10 µM was 7.48%. With `CN(C)c1ncc2c(n1)C1(CCN(Cc3ccccc3)C1)COC2` (configuration not stated) the figure was -5.07%; with `O=C1CC2(CCN(CC3CC3)C2)CN1c1ccc2c(c1)OCO2` (configuration not stated), -2.47%. Regarding `CN1CCN(Cc2cn3c(n2)CN(C(=O)c2ccccn2)CC3)CC1`, the cytotoxicity at 10 µM is -5.7%.
